# Test results published in ChEMBL document CHEMBL1134227, “The design of phenylglycine containing benzamidine carboxamides as potent and selective inhibitors of factor Xa” (Bioorg Med Chem Lett, 2001).
# “And” between values parts separate entries of the source, which are not always exact repeats. Equal entries are not always repeated.
# Columns and labels:
# Prothrombin = Prothrombin (Homo sapiens, UniProt P00734); experiment: Affinity for human thrombin
# Outline: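 Chromogenic assay with 1 nM human thrombin and Pefachrome-TH substrate, in 100 mM phosphate buffer with 0.1% bovine serum albumin at pH 7.4. Compounds were dissolved in Me₂SO and diluted into the buffer. Hydrolysis was followed as the rise in optical density at 405 on a microplate reader.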
# Serine protease 1 = Serine protease 1 (Homo sapiens, UniProt P07477); experiment: Binding affinity against human trypsin
# Outline: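 Human trypsin at 1 nM final with Pefachrome-TRY chromogenic substrate, in 100 mM phosphate, 0.1% bovine serum albumin, pH 7.4. Test compounds were dissolved in Me₂SO and diluted into the assay buffer. The read-out was the optical density increase at 405 from substrate cleavage.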
# Coagulation factor X = Coagulation factor X (Homo sapiens, UniProt P00742); experiment: Binding affinity against human coagulation factor Xa
# Outline: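 Human fXa at 100 pM final with Pefachrome-FXA substrate, in 100 mM phosphate buffer with 0.1% bovine serum albumin at pH 7.4. Compounds were taken from Me₂SO stocks into the buffer.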
# Chain of Serine protease 1 (P07477 whole entry): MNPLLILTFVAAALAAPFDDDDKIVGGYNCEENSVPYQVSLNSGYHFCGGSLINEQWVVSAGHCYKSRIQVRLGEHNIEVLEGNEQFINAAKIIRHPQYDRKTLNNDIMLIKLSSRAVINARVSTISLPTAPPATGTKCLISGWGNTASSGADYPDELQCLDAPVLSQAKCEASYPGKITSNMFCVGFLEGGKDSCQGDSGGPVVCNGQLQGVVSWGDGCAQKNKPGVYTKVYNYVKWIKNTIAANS
# Chain of Coagulation factor X (P00742 41-179 limits assumed): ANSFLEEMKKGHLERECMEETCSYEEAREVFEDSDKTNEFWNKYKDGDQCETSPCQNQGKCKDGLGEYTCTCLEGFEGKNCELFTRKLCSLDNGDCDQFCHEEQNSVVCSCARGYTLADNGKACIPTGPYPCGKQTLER
# Chain of Coagulation factor X (P00742 235-488 limits assumed): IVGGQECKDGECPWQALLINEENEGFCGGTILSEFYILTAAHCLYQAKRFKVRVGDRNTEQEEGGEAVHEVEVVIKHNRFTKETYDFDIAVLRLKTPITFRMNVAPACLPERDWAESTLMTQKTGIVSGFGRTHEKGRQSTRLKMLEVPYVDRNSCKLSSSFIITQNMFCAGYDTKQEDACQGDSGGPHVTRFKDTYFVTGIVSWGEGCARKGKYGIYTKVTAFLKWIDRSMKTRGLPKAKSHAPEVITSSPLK
Ki (Prothrombin),Ki (Serine protease 1),Ki (Coagulation factor X),SMILES
17.8 µM,0.56 µM,13 nM,N=C(N)c1cccc(C(=O)N[C@@H](C(=O)N2CCN(c3ccncc3)CC2)c2ccccc2)c1
,1.1 µM,800 nM,N=C(N)c1cccc(C(=O)NC(C(=O)NCC2CCC(CN)CC2)c2ccc(-c3ccccc3)cc2)c1 (stereo unspecified)
,6 µM,2500 nM,N=C(N)c1cccc(C(=O)NC(C(=O)NCC2CCC(CN)CC2)c2ccc(Cl)cc2)c1 (stereo unspecified)
,7.9 µM,10500 nM,CSCC[C@H](NC(=O)c1cccc(C(=N)N)c1)C(=O)NCC1CCC(CN)CC1 (stereo partly specified)
,10 µM,2300 nM,CSCC[C@@H](NC(=O)c1cccc(C(=N)N)c1)C(=O)NCC1CCC(CN)CC1 (stereo partly specified)
7.94 µM,2.2 µM,120 nM,N=C(N)c1cccc(C(=O)N[C@@H](C(=O)N2CCN(Cc3ccccc3)CC2)c2ccccc2)c1
1.35 µM,0.65 µM,30 nM,N=C(N)c1cccc(C(=O)N[C@@H](C(=O)N2CCC(Cc3ccccc3)CC2)c2ccccc2)c1
,2.2 µM,145 nM,N=C(N)c1cccc(C(=O)N[C@@H](C(=O)NCCCc2ccccc2)c2ccccc2)c1
1.26 µM,0.32 µM,,N=C(N)c1cccc(C(=O)N[C@@H](C(=O)N2CCC(C(=O)c3ccccc3)CC2)c2ccccc2)c1
26 µM,4.1 µM,500 nM,N=C(N)c1cccc(C(=O)N[C@@H](C(=O)NCc2ccc(CN)cc2)c2ccccc2)c1
,8.5 µM,500 nM,N=C(N)c1cccc(C(=O)N[C@@H](C(=O)NCC2CCC(CN)CC2)C2CCCCC2)c1 (stereo partly specified)
,16.2 µM,,CC(C)[C@@H](NC(=O)c1cccc(C(=N)N)c1)C(=O)NCC1CCC(CN)CC1 (stereo partly specified)
1.74 µM,0.34 µM,16 nM,N=C(N)c1cccc(C(=O)N[C@@H](C(=O)N2CCN(c3ccccc3)CC2)c2ccccc2)c1
,3.9 µM,300 nM,N=C(N)c1cccc(C(=O)NC(C(=O)NCC2CCC(CN)CC2)c2cccc(Cl)c2)c1 (stereo in doubt; 9)
,5.1 µM,300 nM,N=C(N)c1cccc(C(=O)NC(C(=O)NCC2CCC(CN)CC2)c2cccc(Cl)c2)c1 (stereo in doubt; 11)

# Second part, the compound before the results:
SMILES,Ki (Prothrombin),Ki (Serine protease 1),Ki (Coagulation factor X)
CC(C)[C@H](NC(=O)c1cccc(C(=N)N)c1)C(=O)NCC1CCC(CN)CC1 (stereo partly specified),,12.6 µM,38000 nM
N=C(N)c1cccc(C(=O)N[C@@H](C(=O)NCCc2ccccc2)c2ccccc2)c1,3.1 µM,3.3 µM,850 nM
N=C(N)c1cccc(C(=O)NC(C(=O)NCC2CCC(CN)CC2)c2cccc3ccccc23)c1 (stereo unspecified),,2.1 µM,100 nM
N=C(N)c1cccc(C(=O)N[C@@H](C(=O)N2CCC(C(=O)c3ccc(F)cc3)CC2)c2ccccc2)c1,1.18 µM,0.54 µM,10 nM
N=C(N)c1cccc(C(=O)NC(C(=O)NCC2CCC(CN)CC2)c2ccccc2)c1 (stereo unspecified),6.5 µM,4.5 µM and 5.6 µM,
COc1ccc(CNC(=O)[C@H](NC(=O)c2cccc(C(=N)N)c2)c2ccccc2)cc1,2.3 µM,5.5 µM,28 nM
N=C(N)c1cccc(C(=O)N[C@@H](C(=O)NCc2ccccc2)c2ccccc2)c1,8.5 µM,5.4 µM,910 nM
N=C(N)c1cccc(C(=O)NCC(=O)NCC2CCC(CN)CC2)c1 (stereo unspecified),,23 µM,
N=C(N)c1cccc(C(=O)N[C@H](Cc2ccccc2)C(=O)NCC2CCC(CN)CC2)c1 (stereo partly specified),,17.4 µM,25700 nM
N=C(N)c1cccc(C(=O)N[C@@H](C(=O)N2CCN(C(=O)c3ccccc3)CC2)c2ccccc2)c1,7.94 µM,0.46 µM,
N=C(N)c1cccc(C(=O)N[C@H](C(=O)NCC2CCC(CN)CC2)C2CCCCC2)c1 (stereo partly specified),,3.6 µM,7800 nM
N=C(N)c1cccc(C(=O)N[C@@H](C(=O)N2CCN(c3ccc(F)cc3)CC2)c2ccccc2)c1,3.8 µM,1.26 µM,15 nM
Cc1ccc(CNC(=O)[C@H](NC(=O)c2cccc(C(=N)N)c2)c2ccccc2)cc1,,4.9 µM,42 nM
N=C(N)c1cccc(C(=O)N[C@@H](Cc2ccccc2)C(=O)NCC2CCC(CN)CC2)c1 (stereo partly specified),,12.6 µM,33900 nM
